Laboratory results: ChEMBL document CHEMBL3272033, “Physicochemical and pharmacological studies of some 8-substituted decahydroisoquinolines” (J Med Chem, 1976)

Tests used:
[1] = Dissociation constant, pKa of the compound in 0.01 M potassium hydrogen phthalate; format: physicochemical
Method in brief: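 pKa by potentiometric titration with 0.01 M potassium hydrogen phthalate in a thermostated vessel, stirred, under nitrogen bubbling, using glass and calomel electrodes. pKa is the mean pH at half-neutralization from four titrations. Endpoints were taken from parallel tangents on either side of the inflection.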

Homo sapiens [2] = species on record: Homo sapiens; experiment: Drug absorption in buccal cavity in human at pH 9.3 after 5 mins by UV spectrometry; format: ADME, organism-based; details: in vivo, other, pH 9.3, 5 min
Method in brief: (§1)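 3 mg compound in 25 ml buffer (0.1 M phosphate pH 5.50 or 7.50; tetraborate pH 9.30) swished in the mouth for 5 min, expelled, and combined with a 10 ml water rinse. Made up to 50 ml; aliquot basified to pH 10 and ether-extracted, then back-extracted into 0.1 N HCl. UV absorbance read at λmax against Beer's law plots; the unrecovered fraction is taken as % absorbed. One to three subjects.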

Homo sapiens [3] = species on record: Homo sapiens; experiment: Drug absorption in buccal cavity in human at pH 5.50 after 5 mins by UV spectrometry; format: ADME, organism-based; details: in vivo, other, pH 5.5, 5 min; method in brief: as §1
Homo sapiens [4] = species on record: Homo sapiens; experiment: Drug absorption in buccal cavity in human at pH 7.50 after 5 mins by UV spectrometry; format: ADME, organism-based; details: in vivo, other, pH 7.5, 5 min; method in brief: as §1
Heart [5] = experiment: Antiarrhythmic activity in Hartley guinea pig atria assessed as change in maximum driving rate at 73.4 uM/l after 5 mins; format: functional, Cavia porcellus
Method in brief: (§2)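 Spontaneously beating isolated atria held under initial tension; bath fluid changed every 10 min; stabilised about 1 h. Maximum driving rate found with 1-ms square pulses at 50% above threshold voltage, 10 s every 30 s; the frequency just before failure of following is the MDR. Control is the mean of two determinations. Spontaneous rate recorded by tachograph. Values are % change from control at peak response, generally 5–30 min.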

Mus musculus [6] = experiment: Antiarrhythmic activity in ip dosed Swiss-Webster albino mouse assessed as prevention of chloroform-induced ventricular fibrillation; format: functional, Heart
Mus musculus [7] = experiment: Toxicity in ip dosed Swiss-Webster albino mouse; format: organism-based; details: in vivo
[8] = Therapeutic index, ratio of LD50 for toxicity to ED50 for antiarrhythmic activity in ip dosed Swiss-Webster albino mouse; format: organism-based, Heart; details: in vivo, read-out: Ratio LD50/ED50
Heart [9] = experiment: Antiarrhythmic activity in Hartley guinea pig atria assessed as change in spontaneous rate at 73.4 uM/l after 5 mins; format: functional, Cavia porcellus; method in brief: as §2
Heart [10] = experiment: Antiarrhythmic activity in Hartley guinea pig atria assessed as change in maximum driving rate at 66.1 uM/l after 5 mins; format: functional, Cavia porcellus; method in brief: as §2
Heart [11] = experiment: Antiarrhythmic activity in Hartley guinea pig atria assessed as change in spontaneous rate at 66.1 uM/l after 5 mins; format: functional, Cavia porcellus; method in brief: as §2
Heart [12] = experiment: Antiarrhythmic activity in Hartley guinea pig atria assessed as change in maximum driving rate at 60.2 uM/l after 5 mins; format: functional, Cavia porcellus; method in brief: as §2
Heart [13] = experiment: Antiarrhythmic activity in Hartley guinea pig atria assessed as change in spontaneous rate at 60.2 uM/l after 5 mins; format: functional, Cavia porcellus; method in brief: as §2
Heart [14] = experiment: Antiarrhythmic activity in Hartley guinea pig atria assessed as change in maximum driving rate at 55.2 uM/l after 5 mins; format: functional, Cavia porcellus; method in brief: as §2
Heart [15] = experiment: Antiarrhythmic activity in Hartley guinea pig atria assessed as change in spontaneous rate at 55.2 uM/l after 5 mins; format: functional, Cavia porcellus; method in brief: as §2
Heart [16] = experiment: Antiarrhythmic activity in Hartley guinea pig atria assessed as change in maximum driving rate at 65.2 uM/l after 5 mins; format: functional, Cavia porcellus; method in brief: as §2
Heart [17] = experiment: Antiarrhythmic activity in Hartley guinea pig atria assessed as change in spontaneous rate at 65.2 uM/l after 5 mins; format: functional, Cavia porcellus; method in brief: as §2
Heart [18] = experiment: Antiarrhythmic activity in Hartley guinea pig atria assessed as change in maximum driving rate at 58.6 uM/l after 5 mins; format: functional, Cavia porcellus; method in brief: as §2
Heart [19] = experiment: Antiarrhythmic activity in Hartley guinea pig atria assessed as change in spontaneous rate at 58.6 uM/l after 5 mins; format: functional, Cavia porcellus; method in brief: as §2
Heart [20] = experiment: Antiarrhythmic activity in Hartley guinea pig atria assessed as change in maximum driving rate at 55.0 uM/l after 5 mins; format: functional, Cavia porcellus; method in brief: as §2
Heart [21] = experiment: Antiarrhythmic activity in Hartley guinea pig atria assessed as change in spontaneous rate at 55.0 uM/l after 5 mins; format: functional, Cavia porcellus; method in brief: as §2
Homo sapiens [22] = experiment: Toxicity in human assessed as numbness at 5 x 10' -5 M administered topically to buccal cavity measured up to 15 to 20 mins; format: organism-based; details: in vivo, topical_or_ocular, 50 µM

Row | SMILES | pKa [1] | Drug absorption (Homo sapiens [2]) | Drug absorption (Homo sapiens [3]) | Drug absorption (Homo sapiens [4]) | ED50 (Mus musculus [6]) | LD50 (Mus musculus [7]) | selectivity ratio [8] | further results
1 | CN1CC[C@H]2CCC[C@@H](NC(=O)c3ccccc3)[C@H]2C1 (mixture of isomers) | 9.18 | 40.6% | 9.3% | 16% | 242 µmol/kg | 1430 | 5.9 | Activity (Heart [5]): -15.1%; Activity (Heart [9]): -7.2%
2 | CN1CC[C@H]2CCC[C@@H](NC(=O)c3ccccc3)[C@@H]2C1 (mixture of isomers) | 8.99 | 42.9% | 11.1% | 15.9% | 246 µmol/kg | 1450 | 5.9 | Activity (Heart [5]): -17.6%; Activity (Heart [9]): -19.3%
3 | COc1ccccc1C(=O)N[C@@H]1CCC[C@@H]2CCN(C)C[C@@H]21 (mixture of isomers) | 9.11 | 35.1% | 1.2% | 5.3% | 116 µmol/kg | 847 | 7.3 | Activity (Heart [10]): -23.2%; Activity (Heart [11]): -25.5%
4 | COc1ccccc1C(=O)N[C@@H]1CCC[C@@H]2CCN(C)C[C@H]21 (mixture of isomers) | 8.81 | 41.2% | 5.2% | 12.8% | 175 µmol/kg | 761 | 4.3 | Activity (Heart [10]): -19.8%; Activity (Heart [11]): -25%
5 | COc1ccc(C(=O)N[C@@H]2CCC[C@@H]3CCN(C)C[C@@H]32)cc1 (mixture of isomers) | 9.19 | 30.6% | 4.7% | 7% | 268 µmol/kg | 1560 | 5.8 | Activity (Heart [10]): -15.1%; Activity (Heart [11]): -44.2%
6 | COc1ccc(C(=O)N[C@@H]2CCC[C@@H]3CCN(C)C[C@H]32)cc1 (mixture of isomers) | – | 34.3% | 7.4% | 9% | 195 µmol/kg | 1490 | 7.6 | Activity (Heart [10]): -19.8%; Activity (Heart [11]): -21.5%
7 | COc1ccc(C(=O)N[C@@H]2CCC[C@@H]3CCN(C)C[C@@H]32)cc1OC (mixture of isomers) | – | 17.6% | 7% | 10.4% | 199 µmol/kg | 1770 | 8.9 | Activity (Heart [12]): -9.71%; Activity (Heart [13]): -16.9%
8 | COc1ccc(C(=O)N[C@@H]2CCC[C@@H]3CCN(C)C[C@H]32)cc1OC (mixture of isomers) | 8.89 | 27.1% | 16.8% | 18.9% | 164 µmol/kg | 1600 | 9.8 | Activity (Heart [12]): -13.8%; Activity (Heart [13]): -20.2%
9 | COc1cc(C(=O)N[C@@H]2CCC[C@@H]3CCN(C)C[C@@H]32)cc(OC)c1OC (mixture of isomers) | 9.02 | 23.8% | 8.1% | 14.2% | 160 µmol/kg | 1170 | 7.3 | Activity (Heart [14]): -7%; Activity (Heart [15]): -9.8%
10 | CN1CC[C@H]2CCC[C@@H](NC(=O)c3ccc(Cl)cc3)[C@H]2C1 (mixture of isomers) | – | 43.2% | 6.7% | 9.3% | 209 µmol/kg | 909 | 4.4 | Activity (Heart [16]): -28.5%; Activity (Heart [17]): -13.1%
11 | CN1CC[C@H]2CCC[C@@H](NC(=O)c3ccc(Cl)cc3)[C@@H]2C1 (mixture of isomers) | 8.83 | 54.4% | 8.2% | 12.4% | 200 µmol/kg | 952 | 4.8 | Activity (Heart [16]): -20%; Activity (Heart [17]): -57.4%
12 | CN1CC[C@H]2CCC[C@@H](NC(=O)c3ccc(Cl)c(Cl)c3)[C@H]2C1 (mixture of isomers) | 9.05 | 60.6% | 20.1% | 25.1% | 73 µmol/kg | 712 | 9.7 | Activity (Heart [18]): -34.1%; Activity (Heart [19]): -21.7%
13 | COc1cc(C(=O)O[C@@H]2CCC[C@@H]3CCN(C)C[C@@H]32)cc(OC)c1OC (mixture of isomers) | 8.91 | 70.7% | 21.2% | 38.2% | 162 µmol/kg | 421 | 2.6 | Activity (Heart [20]): -32.3%; Activity (Heart [21]): -53.2%; Activity (Homo sapiens [22]): Toxic
14 | CN1CC[C@H]2CCC[C@@H](NS(=O)(=O)c3ccccc3)[C@H]2C1 (mixture of isomers) | 9.17 | 30.4% | 14.9% | 17.7% | 282 µmol/kg | 1460 | 5.2 | –
15 | CN1CC[C@H]2CCC[C@@H](NS(=O)(=O)c3ccccc3)[C@@H]2C1 (mixture of isomers) | 8.87 | 37.1% | 11.9% | 20.4% | 347 µmol/kg | 1113 | 3.3 | –
16 | C=C[C@H]1C[N@@]2CC[C@H]1C[C@@H]2[C@@H](O)c1ccnc2ccc(OC)cc12 [QUINIDINE] | – | – | – | – | – | 533 uM/L | – | –
